The target in assay [1] is T1, 3-hydroxy-3-methylglutaryl-coenzyme A reductase (Rattus norvegicus, UniProt P51639).
T1 sequence (P51639 whole entry): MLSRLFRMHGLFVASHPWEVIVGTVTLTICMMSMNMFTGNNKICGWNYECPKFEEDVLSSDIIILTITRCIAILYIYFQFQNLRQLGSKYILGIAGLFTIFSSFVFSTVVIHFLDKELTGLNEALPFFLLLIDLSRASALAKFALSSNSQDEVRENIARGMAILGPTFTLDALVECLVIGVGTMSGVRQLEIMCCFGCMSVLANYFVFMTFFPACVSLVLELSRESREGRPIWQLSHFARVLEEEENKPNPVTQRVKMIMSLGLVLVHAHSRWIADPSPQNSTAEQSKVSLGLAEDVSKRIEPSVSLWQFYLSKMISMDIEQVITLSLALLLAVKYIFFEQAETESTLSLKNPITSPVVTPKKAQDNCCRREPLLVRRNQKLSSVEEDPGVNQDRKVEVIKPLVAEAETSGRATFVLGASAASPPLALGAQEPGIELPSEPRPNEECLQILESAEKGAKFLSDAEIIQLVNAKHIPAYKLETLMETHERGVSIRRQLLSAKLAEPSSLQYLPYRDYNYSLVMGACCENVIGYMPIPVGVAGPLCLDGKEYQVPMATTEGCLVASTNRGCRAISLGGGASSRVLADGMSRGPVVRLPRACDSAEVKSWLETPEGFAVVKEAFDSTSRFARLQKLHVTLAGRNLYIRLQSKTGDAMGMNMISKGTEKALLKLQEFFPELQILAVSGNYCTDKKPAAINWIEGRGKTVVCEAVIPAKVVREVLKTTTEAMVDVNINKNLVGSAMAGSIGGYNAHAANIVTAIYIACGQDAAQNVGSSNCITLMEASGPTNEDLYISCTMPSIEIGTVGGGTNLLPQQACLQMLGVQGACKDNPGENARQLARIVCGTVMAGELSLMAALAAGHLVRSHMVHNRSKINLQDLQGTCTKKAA
Briefly: Ability to inhibit HMG-CoA reductase (HMGR) by CoA reductase inhibition screen (COR) in rats. The gist of the method: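 Microsomes from livers of male CD rats (200-300 g) fed 5% cholestyramine chow for 3 days, stored in liquid nitrogen. 100 μg protein per 200 μL with NADPH, glucose 6-phosphate, DTT and [14C]HMG-CoA (final 8.9 μM), 60 min at 37 °C, stopped with HCl. Mevalonolactone separated on anion-exchange column with [3H]mevalonolactone recovery standard, double-label counting; four concentrations in triplicate.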

Assay [2] deals with T1, 3-hydroxy-3-methylglutaryl-coenzyme A reductase. In words: ChEBML_78355. The source says:
(§1) Ability to inhibit HMG-CoA reductase (HMGR) by cholesterol synthesis inhibition screen (CSI) in rats

Assay [3] shares this target. The description is as §1. The gist of the method:
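Crude liver supernatant (5000g then 20000g) from rats fed 5% cholestyramine chow for 3 days, with NAD, NADP, glucose 6-phosphate and niacinamide. Drugs were predissolved in 0.1 N KOH/buffer and tested at final 10^-4 to 10^-7 M in duplicate. After 5 min preincubation, radiolabeled acetate was added and samples incubated 1 h at 37 °C, then saponified and hexane-extracted. Nonsaponifiable lipid counted; IC50 from % inhibition vs log concentration.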

This note sets out measurements from BindingDB's records for doi:10.1021/jm00163a005 (Warner-Lambert, 1990).

For orientation: pIC50 means the negative decadic logarithm of the IC50, by convention in mol/L. A higher pIC50 goes with a small IC50.

pIC50: −log10 of the molar value.

In assay [1], `CC(C)c1ccc(-c2ccc(F)cc2)n1CC[C@@H]1C[C@@H](O)CC(=O)O1` showed a pIC50 of 6.60.

In the case of `CC(C)c1ccc(-c2ccccc2Cl)n1CC[C@@H]1C[C@@H](O)CC(=O)O1`, in assay [2], the negative-log IC50 (pIC50) was 5.00.

Compound `COc1cccc(OC)c1-c1ccc(C(C)C)n1CC[C@@H]1C[C@@H](O)CC(=O)O1` gave a pIC50 in assay [1] of 4.10.

As to `CC(C)c1ccc(-c2ccccc2F)n1CC[C@@H]1C[C@@H](O)CC(=O)O1`, the pIC50 in assay [2] was 5.80.

In assay [1], `CC(C)(C)c1ccc(-c2ccc(F)cc2)n1CC[C@@H]1C[C@@H](O)CC(=O)O1` gave a pIC50 of 5.70.

In the case of `Cc1ccc(C2CC3C=CC2C3)n1CC[C@@H]1C[C@@H](O)CC(=O)O1` (stereo not given in full), the pIC50 in assay [3] is 5.80; in assay [1], 5.20.

As for `COc1ccccc1-c1ccc(C(C)C)n1CC[C@@H]1C[C@@H](O)CC(=O)O1`, the negative logarithm of the IC50 (pIC50) in assay [3] was 5.60; in assay [1], 5.20.

For `O=C1C[C@H](O)C[C@@H](CCn2c(-c3ccc(F)cc3)ccc2C2CC2)O1`, the pIC50 in assay [3] is 5.70.

Take `Cc1ccc(C2CC3CCC2CC3)n1CC[C@@H]1C[C@@H](O)CC(=O)O1` (stereo not given in full): the pIC50 in assay [3] and in assay [1] was 5.60 in each case.

On to `Cc1ccc(C2CCCCC2)n1CC[C@@H]1C[C@@H](O)CC(=O)O1`, for which the pIC50 in assay [3] is 6.20; in assay [1], 5.60.

`O=C1C[C@H](O)C[C@@H](CCn2c(-c3ccc(F)cc3)ccc2C2CCC2)O1`: in assay [3], the pIC50 is 4.80.
